Compound activity deposited in PubChem BioAssay by several laboratories.
This is a sample that favours compounds with a hit; in the whole collection about 5.5% have one here.
STAT1 activator – activators of IFN-gamma induced STAT1 signaling. NIH 3T3 STAT1-luciferase reporter, luminescence; 100% = IFN-gamma alone, no compound. activation (% of control), % at 5.5 µM. 200,000 compounds, 2.6% hits. AID 932;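 active = activation above the screen-wide mean activation plus 3 SD, cut at about 130% in these data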;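 also: raw ratio to IFN-gamma control signal so 100% means no change and 0% no light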
KCC2 mod – KCC2 (human) Cl- transport modulation; Q9H2X9; KCC2 cells, thallium flux FluoZin-2 fluorescence; B-score of Tl+ flux slope (higher = more flux/activation; lower = inhibition) at 10 µM; 190,000 compounds, 2.2% hits; AID 1456;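 active = thallium flux slope and its plate-corrected score both differing from the plate sample mean at a set confidence after two filtering rounds, in either direction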;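 also: slope of fluorescence scaled to starting intensity during 10 to 20 s after thallium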
STAT1 blocker – STAT1 signaling inhibition | 200,000 compounds, 0.35% hits | inhibition, % at 5.5 µM | NIH 3T3 STAT1-luciferase reporter, IFN-gamma, luminescence | AID 920;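 active = inhibition above a set limit, the mean inhibition across all tested compounds plus 3 SD, cut at about 34% in these data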;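 also: 0% = IFN-gamma with DMSO and 100% = IFN-gamma with 300 µM nifuroxazide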
HSV replic up – increases HSV replication in cells. AID 1956. 220,000 compounds, 0.005% hits. HSV replication augmentation in cells, fold increase. maximum fold increase; in the data active = maximum fold increase above about 1.5; inconclusive = no clear call, values can overlap the other calls; tested in PC3 cells
STAT3 blocker – reduces IL-6 driven STAT3 reporter signal | 190,000 compounds, 0.89% hits | AID 862 | U3A cells, IL-6 STAT3-luciferase reporter, luminescence; host cell line lacks STAT1 | inhibition, % at 5.5 µM;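 active = inhibition above the mean inhibition across all screened compounds plus 3 SD, cut at about 44% in these data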;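 also: 0% = DMSO only wells and 100% = 100 µM nifuroxazide control wells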
STAT3 act – STAT3 signaling activation; U3A cells, IL-6 STAT3-luciferase reporter, luminescence; 100% = signal with IL-6 EC80 alone; 190,000 compounds, 0.91% hits; activation (% of control), % at 5.6 µM;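 active = activation above the screen-wide mean of compound activation plus 3 SD, cut at about 130% in these data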;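 also: 0% = background luminescence of wells with medium and substrate only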
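Material: STAT3-luciferase reporter U3A cells; Probe or stimulus: IL-6 (33 ng/mL); Incubation: compound pre-incubation 1 h before IL-6, then 6 h stimulation at 37 °C; Technique: luminescence from STAT3-driven luciferase reporter; Evaluation: % activation versus median of IL-6-stimulated wells; Controls: IL-6-only high control.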
KCC2 secondary – KCC2 (human) modulation, secondary assay. shares compounds with KCC2 mod. HEK293-KCC2, thallium flux, FluoZin2 fluorescence; active compounds read high. normalised thallium flux (F/F0 slope) at 10 µM. 3,700 compounds, 15% hits. AID 1713;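 active = thallium flux slope above the same plate's solvent-only control mean plus 3 SD; inconclusive = the two replicate wells disagree; inactive = no significant difference from solvent-only control wells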
KCC2 bumet counter – thallium flux despite bumetanide block in KCC2 cells, secondary assay 3. shares compounds with KCC2 mod. HEK293-KCC2 + bumetanide/ouabain, thallium flux FluoZin2; active compounds read high. normalized thallium flux at 10 µM. 3,700 compounds, 49% hits. AID 1714;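 active = thallium entry rate above the same plate's blocked-transporter control wells by more than 3 SD; inconclusive = the two repeat wells disagree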;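 also: raw slope of fluorescence over initial fluorescence between 10 and 20 s after thallium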
KCC2 sec2 – confirmation of human KCC2 transport modulators | shares compounds with KCC2 mod | HEK293-KCC2, thallium flux FluoZin2 fluorescence; actives lie on both sides; F/F0 rise rate, 10–20 s post-thallium | normalized thallium flux at 10 µM | 3,700 compounds, 23% hits | AID 1715;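 active = thallium flux slope more than 3 SD above or below the plate's solvent-only control mean, mostly below; inconclusive = the two repeat wells disagreed; inactive = no significant shift from solvent-only controls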;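 also: raw slope with 0.1% DMSO as baseline and bumetanide as block control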
HEK counter1 – acts in parental HEK cells, KCC2 counter-screen | shares compounds with KCC2 mod | HEK293 parental cells, thallium flux FluoZin2, ouabain; baseline-ratio fluorescence slope, 10–20 s after thallium | 3,700 compounds, 46% hits | thallium flux rate (normalised fluorescence) at 10 µM;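 active = thallium flux rate significantly above the same plate's solvent-only control wells, beyond their mean plus 3 SD; inconclusive = the two replicate wells gave conflicting results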
KCC2 retest ouab – confirmation of human KCC2 modulators with ouabain; shares compounds with KCC2 mod; HEK293-KCC2, thallium flux FluoZin2 fluorescence; bidirectional: low = inhibitor, high = activator; raw Tl+ flux slope (below DMSO = inhibition, above = activation) at 10 µM; 3,700 compounds, 48% hits;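 active = thallium flux slope beyond 3 SD from same-plate DMSO control mean in most replicates, usually higher, sometimes lower; inconclusive = repeat tests gave conflicting results; inactive = no significant difference from controls in most replicates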;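 also: slope of initial-normalized fluorescence between seconds 10 and 20 after thallium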
HEK counter2 – counter-screen for KCC2 modulators: effect in parental HEK293 cells; 3,700 compounds, 33% hits; thallium flux FluoZin-2 fluorescence slope; thallium flux slope at 10 µM; shares compounds with KCC2 mod; AID 1718;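 active = thallium flux slope above the same plate's solvent-control mean plus 3 SD in both duplicate wells; inconclusive = duplicate wells that disagreed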;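 also: run without ouabain in cells lacking the KCC2 cotransporter; slope of fluorescence scaled to its starting value between 10 and 20 s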
* = called active by the depositor; i = inactive; ? = inconclusive; . = not tested or not shown.

SMILES	STAT1 activator	KCC2 mod	STAT1 blocker	HSV replic up	STAT3 blocker	STAT3 act	KCC2 secondary	KCC2 bumet counter	KCC2 sec2	HEK counter1	KCC2 retest ouab	HEK counter2
CSc1ccccc1NC(=S)N/N=C/c1cccn1Cc1ccc(F)cc1	82	4.1*	19	i	1	103	0.0059	0.011*	0.032	0.011*	0.022	0.014*
CCOC(=O)N1CCN(c2c(NCc3ccccc3Cl)c(=O)c2=O)CC1	.	-0.011	.	i	.	.	.	.	.	.	.	.
COCCn1c(C)cc(C(=O)CSc2nc3ccccc3s2)c1C	118	-2.6	-17	i	39	67	.	.	.	.	.	.
O=S(=O)(c1cccc2cccnc12)N1CCN(Cc2ccccc2)CC1	102	-3.1*	-5	i	0	106	0.007	0.0046	0.025*	0.0076	0.017*	0.0096
O=C(NNC(=O)c1oc2ccccc2c1-n1cccc1)c1ccco1	97	.	1	i	3	102	0.0074	0.024*	0.04*	0.019*	0.03*	0.019*
CCCCOC(=O)c1ccc(NC(=O)c2ccoc2C)cc1	127	-0.013	-30	i	6	98	.	.	.	.	.	.
CC1CCCC(C)N1c1nnc(NC(=O)c2cc(-c3ccc(Br)cc3)on2)s1 (centres undefined)	92	12*	8	.	12	98	0.0087	0.02*	0.028	0.011*	?	?
COc1ccc(-c2nc3n(n2)C(c2ccncc2)C(C(N)=O)=C(C)N3)cc1 (centres undefined)	94	11*	7	.	-28	130	0.0081	0.007	0.032	0.008	0.022	0.011
CCSS(=O)(=O)c1cccc2cccnc12	.	3.9*	.	i	.	.	?	0.0079*	0.034	0.01*	?	0.014*
O=S(=O)(Nc1ncnc2c1oc1ccccc12)c1ccc(Cl)s1	.	.	.	i	.	.	.	.	.	.	.	.
CCOC(=O)Cc1csc(NC(=O)/C=C/c2ccc(Cl)cc2)n1	.	-0.3	.	i	.	.	.	.	.	.	.	.
Cc1ccccc1N1Cc2ccccc2C1	103	0.74	-3	i	-4	106	.	.	.	.	.	.
COc1ccc(Cl)cc1NC(=O)c1ccoc1C	103	-0.82	-3	i	19	89	.	.	.	.	.	.
COc1ccc(CC(=O)Nc2ccc(-c3nc4cc(C)ccc4o3)c(O)c2)cc1OC	110	-5.4*	-11	.	26	85	0.017	0.0048	0.03	0.0074	0.017	0.01
COc1ccc(Cl)cc1C(=O)Nc1cccc(-c2ccc3nncn3n2)c1	89	-1.3	11	i	34	76	.	.	.	.	.	.
CCC(c1nnnn1Cc1ccccc1)N(Cc1ccco1)Cc1cc2cc(OC)ccc2[nH]c1=O (centres undefined)	100	-0.2	0	i	16	91	.	.	.	.	.	.
O=C(CNS(=O)(=O)c1c(Cl)cccc1Cl)OCC(=O)N1CCN(c2ccccc2)CC1	91	-0.68	10	i	0	98	.	.	.	.	.	.
O=C(Cn1cnc2ccccc2c1=O)Nc1nnc(SCc2ccccc2)s1	99	.	2	i	0	106	0.0089	0.0067	0.029	0.009*	0.021	?
CCCCn1c(SCC(=O)NNC(=O)c2ccco2)nnc1-c1ccco1	112	-0.65	-15	i	5	97	.	.	.	.	.	.
COc1cc(-c2c(C#N)c(=O)[nH]c3c2c(C)nn3-c2ccccc2)ccc1O	101	-5*	-1	i	5	98	0.0078	0.0041	0.03	0.0067	?	0.0093
COc1ccc(-c2nc(=S)c3ccc4ccccc4c3[nH]2)cc1	94	79*	7	i	-18	114	0.022*	0.11*	0.048*	0.086*	0.08*	0.04*
C=CCOc1ccc2ccccc2c1CNc1ncn[nH]1	94	-0.34	7	i	8	98	.	.	.	.	.	.
Cc1ccc(C(=O)NC(=S)Nc2c(C)ccc3nsnc23)cc1	89	8.7*	14	i	-38	128	0.011	0.057*	0.037	0.023*	0.045*	0.013*
CC(C)Cn1c(-c2ccc(Br)o2)n[nH]c1=S	102	12*	-2	i	-2	105	0.018*	0.04*	0.034	0.019*	0.032*	0.012*
COC(=O)COc1cccc(NC(=O)c2cccc(C)c2)c1	99	-0.89	2	i	0	109	.	.	.	.	.	.
SMILES	STAT1 activator	KCC2 mod	STAT1 blocker	HSV replic up	STAT3 blocker	STAT3 act	KCC2 secondary	KCC2 bumet counter	KCC2 sec2	HEK counter1	KCC2 retest ouab	HEK counter2
Cc1ccc(N2C(=O)NC(C(F)(F)F)(C(F)(F)F)C3=C2CC(C)(C)CC3=O)cc1	96	0.68	5	i	-4	104	.	.	.	.	.	.
CCN(CC(=O)Nc1cccc(OC)c1)CC(=O)Nc1ccc(C)cc1Cl	99	-0.083	1	i	8	97	.	.	.	.	.	.
CN1/C(=C\C(=O)COc2ccc3c(c2)OCO3)C(C)(C)c2ccccc21	95	-4*	6	.	4	100	0.0083	0.0046	0.025*	0.0064	?	0.01
COCCNC(=O)CC(=O)N/N=C/c1ccc(C(=O)OC)cc1	102	1.1	-4	i	5	98	.	.	.	.	.	.
Clc1ccc(Nc2ncnc3c2cnn3-c2ccccc2)cc1	125	1	-25	i	4	96	.	.	.	.	.	.
COc1cc(C(C)=O)ccc1Oc1ncnc2c1cnn2-c1ccc(F)cc1	117	-0.96	-19	i	-28	119	.	.	.	.	.	.
Clc1cc(NCc2cccs2)ccc1N1CCOCC1	112	.	-13	i	2	105	.	.	.	.	.	.
